From ChEMBL document CHEMBL3751842, “Novel triazolothiadiazines act as potent anticancer agents in liver cancer cells through Akt and ASK-1 proteins” (Bioorg Med Chem, 2016) come the findings set out here.

Experiment [1] concerns the target T1, Mitogen-activated protein kinase kinase kinase 5 (Homo sapiens) (UniProt Q99683).
T1 sequence (whole entry): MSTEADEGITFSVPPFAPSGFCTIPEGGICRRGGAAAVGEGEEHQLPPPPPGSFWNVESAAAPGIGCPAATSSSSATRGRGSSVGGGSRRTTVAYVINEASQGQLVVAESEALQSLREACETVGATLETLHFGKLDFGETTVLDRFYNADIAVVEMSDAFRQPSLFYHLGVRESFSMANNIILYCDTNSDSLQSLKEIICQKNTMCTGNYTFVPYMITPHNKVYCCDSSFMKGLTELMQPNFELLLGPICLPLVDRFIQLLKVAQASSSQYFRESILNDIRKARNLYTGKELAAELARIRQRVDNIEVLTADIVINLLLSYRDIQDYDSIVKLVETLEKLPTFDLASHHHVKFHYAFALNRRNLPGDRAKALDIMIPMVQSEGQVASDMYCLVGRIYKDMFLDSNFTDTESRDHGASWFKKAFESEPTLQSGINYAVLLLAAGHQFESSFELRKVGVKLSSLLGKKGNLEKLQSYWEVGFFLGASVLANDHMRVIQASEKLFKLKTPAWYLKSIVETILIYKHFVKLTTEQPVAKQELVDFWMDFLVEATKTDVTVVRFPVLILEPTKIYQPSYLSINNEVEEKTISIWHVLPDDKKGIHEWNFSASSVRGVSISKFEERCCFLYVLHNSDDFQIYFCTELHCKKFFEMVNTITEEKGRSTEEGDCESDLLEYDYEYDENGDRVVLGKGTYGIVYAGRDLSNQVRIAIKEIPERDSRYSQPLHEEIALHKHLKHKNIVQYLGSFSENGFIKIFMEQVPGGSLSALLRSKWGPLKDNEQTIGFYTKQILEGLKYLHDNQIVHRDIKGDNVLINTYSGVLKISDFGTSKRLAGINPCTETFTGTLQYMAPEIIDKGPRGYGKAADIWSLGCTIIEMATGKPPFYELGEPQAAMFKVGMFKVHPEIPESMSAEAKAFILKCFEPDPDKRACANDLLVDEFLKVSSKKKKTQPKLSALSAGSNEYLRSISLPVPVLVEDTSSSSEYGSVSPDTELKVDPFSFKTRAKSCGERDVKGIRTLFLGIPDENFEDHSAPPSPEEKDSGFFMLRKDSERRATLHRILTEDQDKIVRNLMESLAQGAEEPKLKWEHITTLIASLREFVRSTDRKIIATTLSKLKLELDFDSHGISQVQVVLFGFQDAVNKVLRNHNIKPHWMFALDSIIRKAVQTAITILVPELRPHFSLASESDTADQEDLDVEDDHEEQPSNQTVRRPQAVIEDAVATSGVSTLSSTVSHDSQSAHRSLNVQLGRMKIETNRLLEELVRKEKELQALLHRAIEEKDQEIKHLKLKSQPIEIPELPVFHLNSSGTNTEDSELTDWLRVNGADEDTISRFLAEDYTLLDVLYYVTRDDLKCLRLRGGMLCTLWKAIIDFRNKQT
The experiment can be described thus: Activation of ASK1 in human HuH7 cells assessed as SAPK/JNK phosphorylation after 24 to 48 hrs by Western blot analysis. In kind it is cell-based. As to conditions: Huh-7. The method in brief:
(§1)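 Cells were exposed to compound or DMSO control for 24 or 48 h. Lysates were loaded at […] protein per lane and immunoblotted with antibodies diluted 1:100 to 1:500 in 5% BSA-TBS-T. Targets were p-Akt (Ser473), Akt, p-GSK3-α/β (Ser21/9), GSK3-α/β, SAPK/JNK, p-SAPK/JNK (Thr183/Tyr185), PARP, p-β-catenin, β-catenin, cyclin D1, p-ASK1 (S83) and p-ASK1 (S966). Actin served as the loading control.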
A general note: Immunoblotting shows a protein as a band on a membrane.

For experiment [2], the target named is T1, Mitogen-activated protein kinase kinase kinase 5 (Homo sapiens). The experiment is described as follows: Activation of ASK1 in human HuH7 cells assessed as Ser966 phosphorylation after 24 to 48 hrs by Western blot analysis. Conditions: Huh-7. In kind it is cell-based. In outline: as §1
Experiment [3] has the same target. The experiment is described as follows: Activation of ASK1 in human Mahlavu cells assessed as Ser83 phosphorylation after 24 to 48 hrs by Western blot analysis. In kind it is cell-based. In outline: as §1
The test system of experiment [4] is Huh-7. The experiment can be described thus: Induction of apoptosis in human HuH7 cells assessed as decrease in cyclin D1 level after 24 to 48 hrs by Western blot analysis. In kind it is functional, cell-based. In outline: as §1
In experiment [5] the target is Glycogen synthase kinase-3 beta (Homo sapiens) (UniProt P49841). The experiment is described as follows: Inhibition of GSK3beta phosphorylation in human HuH7 cells after 24 to 48 hrs by Western blot analysis. In kind it is cell-based. As to conditions: Huh-7. The method in brief: as §1
Sequence of Glycogen synthase kinase-3 beta (Homo sapiens) (P49841 whole entry, looked up): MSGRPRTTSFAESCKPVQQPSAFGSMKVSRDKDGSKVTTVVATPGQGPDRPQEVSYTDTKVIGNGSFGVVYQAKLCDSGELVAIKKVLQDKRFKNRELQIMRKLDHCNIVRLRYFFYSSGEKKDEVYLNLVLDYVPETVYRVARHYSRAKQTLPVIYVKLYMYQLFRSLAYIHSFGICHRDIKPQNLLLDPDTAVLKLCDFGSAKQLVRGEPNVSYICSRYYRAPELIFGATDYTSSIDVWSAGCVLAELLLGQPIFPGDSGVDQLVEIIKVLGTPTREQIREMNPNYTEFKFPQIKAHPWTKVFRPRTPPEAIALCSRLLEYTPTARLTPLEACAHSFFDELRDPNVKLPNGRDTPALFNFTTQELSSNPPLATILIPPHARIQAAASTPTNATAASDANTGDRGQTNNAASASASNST
The target in experiment [6] is RAC-alpha serine/threonine-protein kinase (Homo sapiens) (UniProt P31749). The experiment can be described thus: Inhibition of Akt phosphorylation in human HuH7 cells after 24 to 48 hrs by Western blot analysis. As to conditions: Huh-7. In kind it is cell-based. The method in brief: as §1
Sequence of RAC-alpha serine/threonine-protein kinase (Homo sapiens) (P31749 whole entry): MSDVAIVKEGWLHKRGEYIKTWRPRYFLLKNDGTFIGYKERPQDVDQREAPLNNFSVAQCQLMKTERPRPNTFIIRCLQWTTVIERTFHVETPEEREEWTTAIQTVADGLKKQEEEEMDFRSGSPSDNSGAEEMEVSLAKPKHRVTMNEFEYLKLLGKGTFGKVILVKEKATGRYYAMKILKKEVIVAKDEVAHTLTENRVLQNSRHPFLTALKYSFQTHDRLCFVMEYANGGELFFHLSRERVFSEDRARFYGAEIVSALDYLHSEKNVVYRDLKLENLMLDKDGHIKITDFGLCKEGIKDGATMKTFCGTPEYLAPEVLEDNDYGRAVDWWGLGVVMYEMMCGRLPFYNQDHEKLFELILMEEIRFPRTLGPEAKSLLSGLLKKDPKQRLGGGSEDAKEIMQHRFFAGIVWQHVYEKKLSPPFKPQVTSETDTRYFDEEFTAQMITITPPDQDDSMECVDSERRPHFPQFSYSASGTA
The next experiment concerns Mahlavu. The experiment can be described thus: Induction of oxidative stress in human Mahlavu cells assessed as ROS accumulation at 10 uM after 48 hrs by flow cytometry analysis. In kind it is functional, cell-based. In outline: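 Huh7 and Mahlavu cells were treated after 24 h with 10 µM compound or DMSO for 48 h. Cells were then trypsinized and processed with a MUSE oxidative stress kit for flow cytometric counting of ROS-positive cells. Cells grown in selenium-deficient serum-free medium served as the positive control.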
Background: Flow cytometry measures light scatter and fluorescence of single cells or particles in a stream.

Experiment [7] relates to Huh-7. The experiment can be described thus: Induction of apoptosis in human HuH7 cells assessed as horseshoe nuclear structure at 10 uM after 48 hrs by Hoechst 33258 staining-based immunofluorescence microscopy. In kind it is functional, cell-based. The method in brief: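 Cells on coverslips were incubated overnight, then treated with 10 µM compound or DMSO for 48 h. They were washed in ice-cold PBS, fixed in cold methanol for 10 min, and stained with 1 µg/mL Hoechst 33258 for 5 min in the dark. Nuclei were examined by fluorescence microscopy with a 40x objective.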

Experiment [8] can be described thus: Cytotoxicity against human SNU475 cells assessed as growth inhibition after 72 hrs by sulforhodamine B assay. In kind it is functional, cell-based, SNU-475. Conditions: Homo sapiens, SNU-475, 72 h; read-out: IC50. The method in brief:
(§2)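 Cells were grown at 37°C, 5% CO2 in DMEM with 10% FBS. They were seeded at 1000–3000 cells/well, grown 24 h, then exposed to compound at 2.5–40 µM for 72 h. Cells were fixed in 10% TCA for 1 h at 4°C, stained with 0.4% SRB in 1% acetic acid for 10 min, and the dye solubilized in 10 mM Tris. Absorbance was read at 515 nm; runs were in triplicate; IC50 was calculated, with fits of R2 0.8–1 accepted.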
For orientation: The SRB assay estimates cell density from bound dye.

The next experiment deals with HepG2. The experiment can be described thus: Cytotoxicity against human HepG2 cells assessed as growth inhibition after 72 hrs by sulforhodamine B assay. In kind it is functional, cell-based. Conditions: Homo sapiens, HepG2, 72 h; read-out: IC50. The method in brief: as §2

Active and inactive are the calls of the source. The rule behind the calls is not given here.

What is called IC50 is the point on the concentration scale where inhibition reaches its midpoint. For the compound `COc1ccc(C2=Nn3c(nnc3C(C)c3ccc(CC(C)C)cc3)SC2)cc1` (stereo not given), the result (in experiment [1]; in experiment [2]; in experiment [3]; with Huh-7 [4]; with Mahlavu; with Huh-7 [7]) was Active. In addition, the inhibition result in experiment [5] and in experiment [6] was “Active” throughout. Further, the IC50 in experiment [8] stood at 8.5 µM; in the experiment with HepG2 it was 3.8 µM.
Turning to `Cc1ccc(C2=Nn3c(nnc3C(C)c3ccc(CC(C)C)cc3)SC2)cc1` (stereo not given), the result (in experiment [1]; in experiment [2]; in experiment [3]; in the experiment with Huh-7 [4]; with Mahlavu; with Huh-7 [7]) was Active. Moreover, the inhibition entry in experiment [5] and in experiment [6] was “Active” each time. The IC50 in experiment [8] stood at 8.7 µM; with HepG2, 7.3 µM.
